In the RNAGym collection of RNA variant scans (doi:10.1126/science.aae0568):
Variants at the floor of the assay were thinned out.

B1: tRNA (parent)
chain: GUUCCGUUGGCGUAAUGGUAACGCGUCUCCCUCCUAAGGAGAAGACUGCGGGUUCGAGUCCCGUACGGAACG

Variants of: B1
Assay: yeast fitness relative to wild type (ratio to wild type); higher = fitter; tRNA-Arg(CCU), competitive growth, 37 C, YPD
Outline: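 Start and end populations of a pooled competition were compared by 100-nucleotide paired-end sequencing of gene amplicons. The Saccharomyces cerevisiae strains carried tRNA-Arg(CCU) gene variants at the native genomic locus, synthesised with a 3% per-site mutation rate at 69 sites, and competed in YPD at 37°C for 24 hours in six parallel replicates. Darwinian fitness relative to wild type was based on the change in genotype frequencies. Genotypes required ≥ 100 starting reads, and estimates < 0.5 were set to 0.5.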

Q: For GUUCCGUUGGCGUAACGGUAACGCGUCUCCCUCCUAAGGAGAAGACUGCGGGUUCAAGUCCCGUACGAAACG [U16C G56A G68A], which yeast fitness is on record?
A: The yeast fitness was 0.69.

Q: For GUUCCGUUGGCGUAACGGUAACGCGUCUCCCUCCUAAGGAGAAGACUGCGGGUUCGAGUCCCAUACGGAACG [U16C G63A], which yeast fitness is on record?
A: Its yeast fitness is 0.884.

Q: With GUUCCGUUGGCGUAACGGUAACGCGUCUCCCUCCUAAGGAGAAGACUGCGGGUUCGAGUCCCGUACCGAACG [U16C G67C] as the variant, how does the yeast fitness read?
A: Its yeast fitness is 0.861.

Q: With GUUCCGUUGGCGUAACGGUAACGCGUCUCCCUCCUAAGGAGAAGACUGCGGGUUCGAGUCCCGUACGAAACG [U16C G68A] as the variant, how does the yeast fitness read?
A: Its yeast fitness is 0.767.

Q: For GUUCCGUUGGCGUAACGGUAACGCGUCUCCCUCCUAAGGAGAAGACUGCGGGUUCGAGUCCCGUACGCAACG [U16C G68C], which yeast fitness is on record?
A: Its yeast fitness is 0.834.

Q: Which yeast fitness does the source give for GUUCCGUUGGCGUAACGGAAACGCGUCUUCCUCCUAAGGAGAAGACUGCGGGUUCGAGUCCCGUACGGAACG [U16C U19A C29U] here?
A: Its yeast fitness is 0.615.

Q: Which yeast fitness does the source give for GUUCCGUUGGCGUAACGGAAACGCGUCUCCCUCCUAAGGAGAAGACAGCGGGUUCGAGUCACGUACGGAACG [U16C U19A U47A C61A] here?
A: Its yeast fitness is 0.792.

Q: Which yeast fitness does the source give for GUUCCGUUGGCGUAACGGUAACGCGACUCCCUCCUAAGGAGAAGACUGCGGGUUCGAGUCCCGUACGGAACG [U16C U26A] here?
A: Its yeast fitness is 0.973.

Q: Which yeast fitness does the source give for GUUCCGUUGGCGUAACGGUAACGCGACUCCCUCCUAAGGAGAUGACUGCGGGUUCGAGUCCUGUACGGAACG [U16C U26A A43U C62U] here?
A: Its yeast fitness is no more than 0.5.

Q: For GUUCCGUUGGCGUAACGGUAACGCGACUCCCUCCUAACGAGAAGACUGCGGGUUCGAGUCCCGUACGGAACG [U16C U26A G38C], which yeast fitness is on record?
A: The yeast fitness was no more than 0.5.

Q: Which yeast fitness does the source give for GUUCCGUUGGCGUAACGGUAACGCGACUCCCUCCUAACGAGAAGACAGAGGGUUCGAGUCCCGUACGGAACG [U16C U26A G38C U47A C49A] here?
A: The yeast fitness was no more than 0.5.

Q: With GUUCCGUUGGCGUAACGGUAACGCGACUCCCUCCUAAGGAGAAGACUGCGGGUUCGAGUCCCGUACCGAACG [U16C U26A G67C] as the variant, how does the yeast fitness read?
A: The yeast fitness was 0.657.

Q: Which yeast fitness does the source give for GUUCCGUUGGCGUAACGGUAACGCGCCUCCCUCCUAAGGAGAAGACUGCGGGUUCGAGUCCCGUACGGAACG [U16C U26C] here?
A: Its yeast fitness is 0.884.

Q: Which yeast fitness does the source give for GUUCCGUUGGCGUAACGGUAACGCGCCUCCCUCCUAAGGCGAGAACUGCGGGUUCGAGUCCCGUACGGAACG [U16C U26C A40C A43G G44A] here?
A: The yeast fitness was no more than 0.5.

Q: With GUUCCGUUGGCGUAACGGUAACGCGCCUCCCUCCUAAGGAGAAGACUGCGGGUUCGAAUCCCGUACGGAACG [U16C U26C G58A] as the variant, how does the yeast fitness read?
A: Its yeast fitness is 1.11.

Q: With GUUCCGUUGGCGUAACGGUAACGCGUCCCCCUCCUACGGAGAAGACUGCGGGUUCAAGCCCCGUACGGAACG [U16C U28C A37C G56A U59C] as the variant, how does the yeast fitness read?
A: Its yeast fitness is no more than 0.5.

Q: For GUUCCGUUGGCGUAACGGUAACGCGUCCCCCUCCUAAGGAGAAGACUGCGGGUUUGCAUCCCGUACGGAACG [U16C U28C C55U A57C G58A], which yeast fitness is on record?
A: Its yeast fitness is no more than 0.5.

Q: Which yeast fitness does the source give for GUUCCGUUGGCGUAACGGUAACGCGUCCCCCUCCUAAGGAGAAGACUGCGGCUUCGAGUCCCGUACGGAACG [U16C U28C G52C] here?
A: Its yeast fitness is no more than 0.5.

Q: For GUUCCGUUGGCGUAACGGUAACGCGUCUCCCCCCUAAGCAGAAGACUGCGGGUUCGAGUCCCGUACGGAACG [U16C U32C G39C], which yeast fitness is on record?
A: Its yeast fitness is no more than 0.5.

Q: For GUUCCGUUGGCGUAACGGUAACGCGUCUCCCGCGUAAGGAGAAGACUGCGGGAUCGAGUCCCCUACGGAACG [U16C U32G C34G U53A G63C], which yeast fitness is on record?
A: The yeast fitness was no more than 0.5.

Q: With GUUCCGUUGGCGUAACGGUAACGCGUCUCCCGCCUAAGGAGAAGACUGCGGGUUCCAGUCCCGUACGAAACG [U16C U32G G56C G68A] as the variant, how does the yeast fitness read?
A: Its yeast fitness is no more than 0.5.

Q: Which yeast fitness does the source give for GUUCCGUUGGCGUAACGGUAACGCGUCUCCCUCCCAAGGAGAAGACUGCGGGUUCGAGUCCCGUACGGAACG [U16C U35C] here?
A: Its yeast fitness is 0.609.

Q: With GUUCCGUUGGCGUAACGGUAACGCGUCUCCCUCCCAAGGAGAAGACUGCGGGUUCGCGUCCCGUACGGAACG [U16C U35C A57C] as the variant, how does the yeast fitness read?
A: Its yeast fitness is 0.532.

Q: For GUUCCGUUGGCGUAACGGUAACGCGUCUCCCUCCGAAGGAGAAGACUCCGGGUUCGAGUCCCGUAUGGAACG [U16C U35G G48C C66U], which yeast fitness is on record?
A: Its yeast fitness is no more than 0.5.

Q: With GUUCCGUUGGCGUAACGGUAACGCGUCUCCCUCCUAAGGAGAAGACAGAGGGUUCGAGUCCUGUACGGAACG [U16C U47A C49A C62U] as the variant, how does the yeast fitness read?
A: Its yeast fitness is 0.778.

Q: Which yeast fitness does the source give for GUUCCGUUGGCGUAACGGUAACGCGUCUCCCUCCUAAGGAGAAGACAGCGGAUUCGAGUCCCGUACGGAACG [U16C U47A G52A] here?
A: The yeast fitness was no more than 0.5.

Q: For GUUCCGUUGGCGUAACGGUAACGCGUCUCCCUCCUAAGGAGAAGACCGCGGGUUCGAGUCCCGUACGGAACG [U16C U47C], which yeast fitness is on record?
A: The yeast fitness was 0.899.

Q: With GUUCCGUUGGCGUAACGGUAACGCGUCUCCCUCCUAAGGAGAAGACUGCGGGAUCGAGUCCCGUACGGAACG [U16C U53A] as the variant, how does the yeast fitness read?
A: Its yeast fitness is 0.611.

Q: With GUUCCGUUGGCGUAACGGUAACGCGUCUCCCUCCUAAGGAGAAGACUGCGGGUACGAGUCCCGUACGGAACG [U16C U54A] as the variant, how does the yeast fitness read?
A: The yeast fitness was 0.685.

Q: With GUUCCGUUGGCGUAACGGUAACGCGUCUCCCUCCUAAGGAGAAGACUGCGGGUACGAGUCCCGUAUGGAACG [U16C U54A C66U] as the variant, how does the yeast fitness read?
A: The yeast fitness was no more than 0.5.

Q: With GUUCCGUUGGCGUAACGGUAACGCGUCUCCCUCCUAAGGAGAAGACUGCGGGUUCGAGACCAGUACCGAACG [U16C U59A C62A G67C] as the variant, how does the yeast fitness read?
A: Its yeast fitness is no more than 0.5.

Q: For GUUCCGUUGGCGUAACGGUAACGCGUCUCCCUCCUAAGGAGAAGACUGCGGGUUCGAGCCCCGUACAGAACG [U16C U59C G67A], which yeast fitness is on record?
A: Its yeast fitness is no more than 0.5.

Q: For GUUCCGUUGGCGUAAGGGUCACGCGUCUCCCUCCUAAGGAAAAGACUGCGGGUUUGAGUCCCGUACGGAACG [U16G A20C G41A C55U], which yeast fitness is on record?
A: Its yeast fitness is no more than 0.5.

Q: For GUUCCGUUGGCGUAAGGGUUACGCGUCUCCCUCCUAAGGAGAAGACUGCGGGUUCGAGUCCCGUACGGAACG [U16G A20U], which yeast fitness is on record?
A: The yeast fitness was 0.642.

Q: Which yeast fitness does the source give for GUUCCGUUGGCGUAAGGGUUACGCGUCUCCCUCCUAAAGAGAAGACUGCGGGUUCGAGUCCCGUACAGUACG [U16G A20U G38A G67A A69U] here?
A: Its yeast fitness is no more than 0.5.

Q: For GUUCCGUUGGCGUAAGGGUAGCGCGUCUCUCUCCUACGGAGAAGACUGCGGGUUCGAGUCCCGUACGGAACG [U16G A21G C30U A37C], which yeast fitness is on record?
A: The yeast fitness was no more than 0.5.

Q: Which yeast fitness does the source give for GUUCCGUUGGCGUAAGGGUAGCGCGUCUCCUUCCUAAGGAGAAGACUGCGGGUUCGAGUCCCGUACGGAACG [U16G A21G C31U] here?
A: Its yeast fitness is 0.985.

Q: Which yeast fitness does the source give for GUUCCGUUGGCGUAAGGGUAUCGCGUCUCCCUCCUAAGGCGAAGACUGCGGGUUCGACUCCCGUCGGGAACG [U16G A21U A40C G58C A65C C66G] here?
A: Its yeast fitness is 0.515.
